Measurements of several laboratories.
Lines come from different studies, so protocols differ.
Route: oral

| Compound | host | matrix | dose | notes | bioavailability |
| --- | --- | --- | --- | --- | --- |
| N[C@@H](CSSC[C@H](N)C(=O)O)C(=O)O | Kunming mouse | plasma | 25 mg/kg | – | 18.6% |
| COc1ccc2nccc(N3CCc4c(cc(Cn5ccnc5)cc4-c4cn(C)nc4C(F)(F)F)C3=O)c2c1 | male CD-1 mouse | plasma | 50 mg/kg | – | 110% |
| CCc1ccc(Cc2cc([C@@H]3O[C@H](CO)[C@@H](O)[C@H](O)[C@H]3O)cc3c2CCC3)cc1 | male C57BL/6 mouse | plasma | 1 mg/kg | – | 89% |
| N#Cc1ccc(/C=C/c2nc3ccccc3c(=O)n2-c2cccc(C(=O)O)c2)cc1 | mouse | plasma | 10 mg/kg | single dose | 50% |
| O=C(NCCN1CCCC1)c1cc(-c2ccc(CN3CCOCC3)cc2)nc2ccc(F)cc12 | female NMRI mouse | blood | 3 mg/kg | – | 74% |
| CCc1cc(C(=O)NC)c2nccc(N3CCc4c(cc(Cn5ccnc5)cc4-c4cn(C)nc4C(F)(F)F)C3=O)c2c1 | male CD-1 mouse | plasma | 150 mg/kg | – | 252% |
| O=C(CC1Cc2ccccc2C1)N[C@H](CN1CCCC1)[C@H](O)c1ccc(OC(F)(F)F)cc1 | CD-1 mouse | plasma | 10 mg/kg | – | 34% |
| COc1cc2ccccc2cc1C(=O)NC(=S)Nc1ccc(-c2nc3ccccc3[nH]2)cc1 | mouse | plasma | 5 mg/kg | – | < 1% |
| Nc1ccc(-c2ccc3ncc4ccc(=O)n(-c5cccc(C(F)(F)F)c5)c4c3c2)cn1 | male Swiss mouse | plasma | 10 mg/kg | – | 54% |
| OC[C@H]1O[C@@H](c2ccc(Cl)c(Cc3ccc(O[C@H]4CCOC4)cc3)c2)[C@H](O)[C@@H](O)[C@@H]1O | CD-1 mouse | plasma | 10 mg/kg | – | 25.6% |
| Cc1ccc2cncc(N3CCc4c(cc(Cn5ccnc5)cc4-c4cn(C)nc4C(F)(F)F)C3=O)c2c1 | male CD-1 mouse | plasma | 10 mg/kg | – | 35% |
| O=C1Nc2cc(F)cc(F)c2C(=O)CCc2ccccc21 | male Swiss mouse | plasma | – | – | ~20% |
| C=CC(=O)Nc1cccc(Nc2nc(Nc3ccc(N4CCN(C(C)=O)CC4)cc3OC)ncc2C(F)(F)F)c1 | female mouse | plasma | 20 mg/kg | – | 65% |
| O=C(NCC1CC1)c1cc(N2CC[C@H](O)C2)nc(N2CCC[C@@H](c3ccccc3)C2)n1 | mouse | plasma | 10 mg/kg | – | 25% |
| CCN1CCN(Cc2cc(NC(=O)c3ccc(C)c(-c4ccc5nc(NC(=O)C6CC6)cn5n4)c3)cc(C(F)(F)F)c2)CC1 | Swiss mouse | plasma | 10 mg/kg | – | 4% |
| CN1CCc2c(c3ccccc3n2Cc2ccc(C(=O)NO)cc2)C1 | male CD-1 mouse | plasma | 30 mg/kg | – | ~6% |
| COc1cc(N2CCN(C)CC2)ccc1Nc1ncc2c(n1)N(C)c1ccccc1C(=O)N2CC(F)(F)F | male Swiss mouse | plasma | 10 mg/kg | – | 81% |
| COc1nc(-c2cc(C)c(N[C@@H](C)c3ccc(F)cc3)nn2)ccc1-n1cnc(C)c1 | male CD-1 mouse | plasma | 5 mg/kg | single dose | 63.1% |
